Legend:
[1] = target: Histone-lysine N-methyltransferase EZH2 (Homo sapiens, UniProt O75530+Q15022+Q15910); assay: Inhibition of EZH2 histone methyltransferase activity of EZH2/EED/SUZ12 protein complex (unknown origin) using histone H3 peptide as substrate (21 to 44 residues) in presence of [3H]-S-adenosylmethionine after 2 hrs by scintillation proximity assay
How it was run: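 20 nM EZH2 trimeric complex with 2 μM 3H-SAM and 1 μM biotinylated H3(21–44) in 20 mM Tris-HCl pH 8, 5 mM DTT, 0.01% Triton X-100. Incubated 1 h at 23 °C, quenched with guanidine hydrochloride, then 2 h streptavidin flash-plate capture. Activity scaled between no-compound and no-enzyme counts.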

[2] = target: T1, Histone-lysine N-methyltransferase EZH1 (Homo sapiens, UniProt Q92800); assay: Inhibition of EZH1 histone methyltransferase activity of EZH1/EED/SUZ12/RBBP4/AEBP2 protein complex (unknown origin) using histone H3 peptide as substrate (21 to 44 residues) in presence of [3H]-S-adenosylmethionine after 2 hrs by scintillation proximity assay
T1 sequence (Q92800 whole entry): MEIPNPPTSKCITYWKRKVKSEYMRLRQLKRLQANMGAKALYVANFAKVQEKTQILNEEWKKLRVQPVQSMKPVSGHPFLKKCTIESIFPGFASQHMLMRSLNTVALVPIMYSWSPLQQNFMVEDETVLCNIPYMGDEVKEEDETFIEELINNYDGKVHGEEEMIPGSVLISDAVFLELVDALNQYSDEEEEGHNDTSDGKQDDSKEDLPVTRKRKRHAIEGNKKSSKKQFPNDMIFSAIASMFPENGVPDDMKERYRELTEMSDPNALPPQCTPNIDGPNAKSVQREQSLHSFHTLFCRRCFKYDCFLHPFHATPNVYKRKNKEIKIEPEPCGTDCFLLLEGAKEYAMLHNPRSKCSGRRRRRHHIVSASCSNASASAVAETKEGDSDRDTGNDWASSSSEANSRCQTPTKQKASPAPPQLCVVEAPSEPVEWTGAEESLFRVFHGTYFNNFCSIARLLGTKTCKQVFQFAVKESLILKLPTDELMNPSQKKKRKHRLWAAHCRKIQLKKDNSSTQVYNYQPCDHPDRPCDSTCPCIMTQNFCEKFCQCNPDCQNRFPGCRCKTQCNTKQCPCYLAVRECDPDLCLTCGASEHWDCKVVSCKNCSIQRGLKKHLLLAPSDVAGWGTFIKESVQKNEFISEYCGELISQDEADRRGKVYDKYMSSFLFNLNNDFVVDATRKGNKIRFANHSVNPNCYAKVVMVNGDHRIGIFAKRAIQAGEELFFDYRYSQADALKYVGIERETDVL
How it was run: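 10 nM EZH1 pentameric complex with 4 μM 3H-SAM and 1 μM biotinylated H3(21–44) in 20 mM Tris-HCl pH 8, 5 mM DTT, 0.01% Triton X-100. Reaction run 1 h at 23 °C, stopped with guanidine hydrochloride, then captured 2 h on a streptavidin flash plate. Counts normalized to no-compound (100%) and no-enzyme (0%) controls.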

Chain of Histone-lysine N-methyltransferase EZH2 (Q15910 whole entry, the tested form may be a part, one chain of several): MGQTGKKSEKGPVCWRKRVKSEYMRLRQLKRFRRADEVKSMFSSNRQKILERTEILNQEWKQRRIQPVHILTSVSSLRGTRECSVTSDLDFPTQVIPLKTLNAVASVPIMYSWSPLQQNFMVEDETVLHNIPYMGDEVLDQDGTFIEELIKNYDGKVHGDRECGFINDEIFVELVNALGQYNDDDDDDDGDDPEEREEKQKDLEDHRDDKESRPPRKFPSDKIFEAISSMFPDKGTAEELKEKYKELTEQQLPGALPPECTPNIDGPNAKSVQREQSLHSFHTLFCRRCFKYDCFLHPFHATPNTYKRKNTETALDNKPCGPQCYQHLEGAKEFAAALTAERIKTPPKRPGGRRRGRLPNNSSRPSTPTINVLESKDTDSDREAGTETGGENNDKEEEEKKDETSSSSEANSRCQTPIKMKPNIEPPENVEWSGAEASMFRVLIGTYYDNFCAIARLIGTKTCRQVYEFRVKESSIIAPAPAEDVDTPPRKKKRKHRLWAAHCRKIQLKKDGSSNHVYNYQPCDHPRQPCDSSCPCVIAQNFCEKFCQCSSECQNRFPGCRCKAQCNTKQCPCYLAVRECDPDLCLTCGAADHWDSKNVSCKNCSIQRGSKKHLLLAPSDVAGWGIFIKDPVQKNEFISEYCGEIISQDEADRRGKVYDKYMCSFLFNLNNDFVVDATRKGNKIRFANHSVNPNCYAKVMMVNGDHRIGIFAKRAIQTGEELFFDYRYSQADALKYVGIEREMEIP

IC50 [1]: 12 nM
IC50 [2]: 810 nM
Compound: CCc1cc(C)[nH]c(=O)c1CNC(=O)c1cc(-c2ccc(N3CCN(C(C)C)CC3)nc2)cc2c1cnn2C(C)C

Reference: ChEMBL document CHEMBL4477241, “Structure-Activity Relationship Studies for Enhancer of Zeste Homologue 2 (EZH2) and Enhancer of Zeste Homologue 1 (EZH1) Inhibitors” (J Med Chem, 2016)
